Assays:
[1] = Selectivity index, ratio of EC50 for human HepG2 cells to EC50 for antitrypanosomal activity against bloodstream form of Trypanosoma brucei brucei Lister 427
HepG2 = test: Cytotoxicity against human HepG2 cells assessed as reduction in cell viability measured after 66 hrs by resazurin dye based fluorescence assay; conditions: HepG2, 66 h
[2] = tested on: Trypanosoma brucei brucei; test: Antitrypanosomal activity against bloodstream form of Trypanosoma brucei brucei Lister 427 after 66 hrs by Resazurin dye-based fluorescence assay; format: functional, organism-based; conditions: Lister 427, 66 h
[3] = Inhibition of biotinylated PEX5-derived ALSENWAQEFLA binding to Trypanosoma brucei N-terminal His-tagged PEX14 (21 to 84 residues) expressed in Escherichia coli BL21 by Alphascreen assay
In short: (§1)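 His-tagged PEX14 (21-84) at 3 nM with 10 nM biotinylated peptide in PBS containing 5 mg/mL BSA and 0.01% Tween-80; 5 µg/mL streptavidin donor and nickel chelate acceptor beads; 5% DMSO held constant.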

[4] = Inhibition of biotinylated PEX5-derived ALSENWAQEFLA binding to Trypanosoma cruzi N-terminal His-tagged PEX14 (21 to 84 residues) expressed in Escherichia coli BL21 by Alphascreen assay
In short: as §1

[5] = target: Peroxisomal membrane protein PEX14 (Homo sapiens, UniProt O75381); test: Inhibition of biotinylated PEX5-derived ALSENWAQEFLA binding to human N-terminal His-tagged PEX14 (21 to 84 residues) expressed in Escherichia coli BL21 by Alphascreen assay
In short: as §1

Sequence of Peroxisomal membrane protein PEX14 (O75381 whole entry, change not shown, the tested form may be a part): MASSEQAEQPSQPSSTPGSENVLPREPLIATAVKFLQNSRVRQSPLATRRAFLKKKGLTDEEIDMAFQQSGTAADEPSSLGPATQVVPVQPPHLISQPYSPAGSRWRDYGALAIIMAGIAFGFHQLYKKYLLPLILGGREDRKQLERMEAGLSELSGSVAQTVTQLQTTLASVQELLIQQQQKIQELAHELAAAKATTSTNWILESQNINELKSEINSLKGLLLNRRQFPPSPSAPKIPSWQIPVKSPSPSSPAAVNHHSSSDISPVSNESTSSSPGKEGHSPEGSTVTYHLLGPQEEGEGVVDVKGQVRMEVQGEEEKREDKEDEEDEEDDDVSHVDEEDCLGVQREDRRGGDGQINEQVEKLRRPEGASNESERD

EC50 [2] [µM] | EC50 [5] [µM] | Structure (SMILES) | selectivity ratio [1] | EC50 (HepG2) [µM] | EC50 [3] [µM] | EC50 [4] [µM]
6.42 | > 1000 | COc1ccc(CN2CCc3nn4c(c3C2)C(=O)N(Cc2cccc3ccccc23)CC4)c2ccccc12 | > 7.8 | > 50 | 49.2 | 463
5.61 | > 1000 | COc1ccc(CN2CCc3nn4c(c3C2)CN(Cc2cccc3ccccc23)C4=O)c2ccccc12 | > 8.9 | > 50 | 103 | 448
3.58 | 166 | COc1ccc(CN2CCc3c(c(C(=O)NCc4cccc5ccccc45)nn3CCN3CCOCC3)C2)c2ccccc12 | 11.7 | 42 | 88.1 | 162

Source: ChEMBL document CHEMBL4376870, “Structure-Activity Relationship in Pyrazolo[4,3-c]pyridines, First Inhibitors of PEX14-PEX5 Protein-Protein Interaction with Trypanocidal Activity” (J Med Chem, 2020)
